“Also recorded” adds a separate entry of the source.
Assays:
[1] = system: rat peritoneal mast cells; test: In vitro mast cell degranulation, rat peritoneal mast cells; format: cell-based
Summary of the method: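 Freshly isolated rat peritoneal mast cells were resuspended in RPMI 1640 with 1% FBS. They were given increasing concentrations of the excipient peptide (up to 250 μg/mL), the siRNA drug substance (up to 1000 μg/mL), or both combined. Incubation was 37°C for 10 or 30 min. Supernatant histamine (nM ± SD) and chymase measured degranulation; LDH measured viability.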

[2] = system: human mast cell line HMC‐1; test: In vitro mast cell degranulation, human mast cell line HMC‐1; format: cell-based; conditions: HMC‐1 cells, 37°C, 30 minutes; up to 250 μg/mL ARC‐EX1 and ARC‐520 API
Summary of the method: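 HMC‑1 human mast cells were cultured in Iscove's medium with 2% FBS. They were exposed to increasing concentrations, up to 250 μg/mL, of the excipient peptide, the siRNA drug substance, or both combined. The positive control was phorbol myristate acetate plus calcium ionophore A23187. Incubation was 37°C for 30 min. Supernatants were assayed for histamine and β‑hexosaminidase (degranulation) and for LDH (viability).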

ARC‐EX1: delivery excipient: masked, hepatocyte‐targeted L‐melittin‐derived peptide; masking group carboxydimethyl maleic anhydride N‐acetyl galactosamine (LIGAILKVLATGLPTLISWIKNKRKQ; CDM-NAG masking groups)
Concentration at which maximum histamine release was observed ([1]; 10 and 30 minutes of incubation): ≥ 10000 ng/mL
Mast cell degranulation and histamine release ([1]; 37°C, 10 or 30 minutes, up to 250 μg/mL ARC‐EX1 or 1000 μg/mL ARC‐520 API): major trigger; also recorded: induced mast cell degranulation and histamine release in a dose‐dependent manner
Mast cell degranulation and histamine release [2]: major trigger

Source: paper PMC5516171 (Clinical Pharmacology in Drug Development, 2016)
